Each compound was assayed against Prothrombin (Homo sapiens, UniProt P00734) (assay: Inhibition of human alpha-thrombin using sarcosine-Pro-Arg-p-nitroanilide as substrate preincubated for 5 mins before substrate addition measured after 10 mins by spectrophotometry).
Method in brief: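 Human α-thrombin (>95% pure, 5070 U/mg) kept on ice in assay buffer (10 mM Tris, 150 mM NaCl, pH 7.6). Enzyme preincubated with peptide 5 min at 37 °C, then chromogenic substrate added. Final concentrations: 2 nM enzyme, 200 substrate. Nine peptide concentrations, each in triplicate.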

Row | Compound | IC50 [µM]
1 | Cc1ccc(C[C@H](NC(=O)[C@@H](C)NC(=O)[C@@H]2CCCN2C(=O)[C@@H]2C[C@@H]3CCCC[C@@H]3N2C(=O)c2ccc(NC(=N)N)cc2)C(N)=O)cc1 | 0.57
2 | Cc1ccc(C[C@H](NC(=O)[C@@H](C)NC(=O)[C@@H]2CCCN2C(=O)[C@@H]2C[C@@H]3CCCC[C@@H]3N2C(=O)[C@H]2CC[C@H](N=C(N)N)CC2)C(N)=O)cc1 | 2.5
3 | Cc1ccc(C[C@H](NC(=O)[C@@H](C)NC(=O)[C@@H]2CCCN2C(=O)[C@@H]2C[C@@H]3CCCC[C@@H]3N2C(=O)c2cccc(C(=N)N)c2)C(N)=O)cc1 | 1.03
4 | Cc1ccc(C[C@H](NC(=O)[C@@H](C)NC(=O)[C@@H]2CCCN2C(=O)[C@@H]2C[C@@H]3CCCC[C@@H]3N2C(=O)Cc2cccc(C(=N)N)c2)C(N)=O)cc1 | 26.2
5 | Cc1ccc(C[C@H](NC(=O)[C@@H](C)NC(=O)[C@@H]2CCCN2C(=O)[C@@H]2C[C@@H]3CCCC[C@@H]3N2C(=O)c2ccc(C(=N)N)cc2)C(N)=O)cc1 | 0.51
6 | Cc1ccc(C[C@H](NC(=O)[C@@H](C)NC(=O)[C@@H]2CCCN2C(=O)[C@@H]2C[C@@H]3CCCC[C@@H]3N2C(=O)[C@@H](C)CCCN=C(N)N)C(N)=O)cc1 | 9.8
7 | Cc1ccc(C[C@H](NC(=O)[C@@H](C)NC(=O)[C@@H]2CCCN2C(=O)[C@@H]2C[C@@H]3CCCC[C@@H]3N2C(=O)[C@@H](N)CCCN=C(N)N)C(N)=O)cc1 | 73

Continued by falling IC50, values first:

Row | IC50 [µM] | Compound
8 | 601 | H-RPPGF-OH
9 | 98 | Cc1ccc(C[C@H](NC(=O)[C@@H](C)NC(=O)[C@@H]2CCCN2C(=O)[C@@H]2C[C@@H]3CCCC[C@@H]3N2C(=O)[C@H](C)CCCN=C(N)N)C(N)=O)cc1
10 | 19.5 | Cc1ccc(C[C@H](NC(=O)[C@@H](C)NC(=O)[C@@H]2CCCN2C(=O)[C@@H]2C[C@@H]3CCCC[C@@H]3N2C(=O)[C@H]2CC[C@@H](N=C(N)N)CC2)C(N)=O)cc1
11 | 4.4 | Cc1ccc(C[C@H](NC(=O)[C@@H](C)NC(=O)[C@@H]2CCCN2C(=O)[C@@H]2C[C@@H]3CCCC[C@@H]3N2C(=O)[C@H](N)CCCN=C(N)N)C(N)=O)cc1
12 | 0.45 | Cc1ccc(C[C@H](NC(=O)[C@@H](C)NC(=O)[C@@H]2CCCN2C(=O)[C@@H]2C[C@@H]3CCCC[C@@H]3N2C(=O)Cc2ccc(C(=N)N)cc2)C(N)=O)cc1

Reference: ChEMBL document CHEMBL1926540, “Conformationally restricted analogs of the direct thrombin inhibitor FM 19” (Bioorg Med Chem, 2011)
